# Compound activity as filed in PubChem BioAssay.
# Hits are enriched below; roughly 1.5% of the tested compounds scored in any of these assays.
# HCV NS3 hel inh: inhibitors of HCV NS3 helicase, primary screen, biochemical, Cy5 molecular beacon fluorescence; NS3 helicase DNA unwinding; inhibition, % at 10.9 µM; Hepatitis C virus NS3 helicase; 0.56% of 290,000 active;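 active means inhibition above the mean of all tested compounds plus 3 SD, set per campaign, cut at about 35% in these data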;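 further: 0% = DMSO wells and 100% = thioflavine S control wells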
#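 Test system: hepatitis C virus NS3 helicase domain fragment enzyme. Also added: annealed dual-labelled DNA beacon duplex, ATP-started. Timing: 60 min unwinding reaction at 25 °C after ATP addition. Technique: Cy5 fluorescence. Measure: % inhibition of unwinding.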
# Casp6 inh: human caspase-6 inhibitors, primary screen, biochemical, VEID-R110 fluorescence, single point, set 2. purified caspase-6, Z-VEID-R110 cleavage fluorescence. inhibition, % at 12.5 µM. 0.53% of 350,000 active. AID 686996, 2013;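 active means mean inhibition across replicates at least about 35%, with every replicate also reaching that limit, limit read from the data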;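 further: 0% = median of neutral control wells and 100% = no fluorescence left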
# Target sequence (P55212 24-179 limits assumed): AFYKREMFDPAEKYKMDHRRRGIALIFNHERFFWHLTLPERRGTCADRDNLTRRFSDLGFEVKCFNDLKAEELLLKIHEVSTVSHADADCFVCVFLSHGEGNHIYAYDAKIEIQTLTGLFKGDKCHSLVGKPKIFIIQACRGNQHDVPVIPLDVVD
# Target sequence (P55212 194-293 limits assumed): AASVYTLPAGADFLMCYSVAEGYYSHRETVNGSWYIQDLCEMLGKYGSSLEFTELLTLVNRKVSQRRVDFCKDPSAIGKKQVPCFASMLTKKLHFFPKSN
# DNMT1 block: human DNMT1 methyltransferase inhibitors, primary screen, biochemical, molecular beacon, fluorescence, HinP1I cleavage, uHTS. 0.83% of 360,000 active. inhibition (reported as % activation of signal), % at 10 µM. AID 588458, 2011. DNA (cytosine-5)-methyltransferase 1 (Homo sapiens), P26358
# NSD2 HMT inh: NSD2 histone methyltransferase inhibitors, primary screen, biochemical, AlphaScreen, single concentration, set 2 | Histone-lysine N-methyltransferase NSD2 (Homo sapiens), O96028 | NSD2 peptide methylation, 120 min | inhibition, % at 12.5 µM | 0.54% of 310,000 active
# Beacon interf DR: spectral interference with molecular beacon fluorescence, dose response, artefact control for DNMT1 inhibitor project, biochemical, fluorescent molecular beacon. shares compounds with DNMT1 block. spectral interference counter-screen. IC50, µM. 200 tested, under 10 active. AID 602382, 2012; call rule not given here
# DNMT1 inh conf: DNMT1 methyltransferase inhibitor retest, confirmation, biochemical, molecular beacon, fluorescence, single concentration; shares compounds with DNMT1 block; DNMT1 molecular beacon HinP1I cleavage; inhibition, % at 10 µM; 8% of 2,300 active;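 active means average inhibition of at least 30% in the single-concentration confirmation test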
# DNMT1 interf: beacon fluorescence artifact counter-screen; shares compounds with DNMT1 block; DNMT1 molecular beacon spectral interference counterscreen, fluorescence 485/520; activation (fluorescence interference), % at 10 µM; 1% of 2,300 active;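 active means activation of at least 30% at 10 µM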;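 further: DNMT1 catalytic domain with a HinP1I cleavage step and a FAM/dabcyl DNA beacon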
# An asterisk follows results filed as active; . = no result given. Unless noted, no stated cut-off is given here; in the data, active means inhibition above about 50%; inactive means the rest.
SMILES,HCV NS3 hel inh,Casp6 inh,DNMT1 block,NSD2 HMT inh,DNMT1 inh conf,DNMT1 interf,others
COC1=C/C(=C/c2c(N)n3nc(CC(=O)N4CCCC4)sc3nc2=O)C=CC1=O,4,1,1,6,.,.,
O=C(CNC(=O)/C=C/c1ccco1)N=Nc1c(O)[nH]c2ccccc12,19,26,93*,8,82*,-3,Beacon interf DR=>99
O=C(C1CCCC1)N1CC(=O)N2[C@H](CO)[C@@H](c3ccc(C#Cc4cccc(F)c4)cc3)[C@H]2C1,.,0,.,.,.,.,
COc1ccc(C2CC(c3ccccc3F)=NN2c2ccc(S(N)(=O)=O)cc2)cc1 (stereo not drawn),.,1,-2,.,.,.,
CCS(=O)(=O)Nc1ccc2c(c1)C(=O)N(C)C[C@H](OC)[C@H](C)CN(C(=O)c1ccc3c(c1)OCO3)[C@@H](C)CO2,.,-1,.,.,.,.,
COc1ccc2cc(C(c3nnnn3C(C)(C)C)N3CCc4ccccc4C3)c(=O)[nH]c2c1 (stereo not drawn),28,.,.,.,.,.,
CN1CCN(c2ccc(CNC(=O)c3ccc(-c4ccnn4C)c4ccoc34)cc2)CC1,.,-68,75*,2,4,3,
CC(C)NC1=C(Cl)C(=O)c2ccccc2C1=O,2,.,-10,34,.,.,
COc1cccc(-c2ccc3n(c2=O)C[C@@H]2[C@@H](CO)[C@H](C(=O)NCCN4CCCCC4)N(C)[C@H]32)c1,.,1,.,.,.,.,
Nc1cc2c3ccccc3ccc2c2ccccc12,.,5,91*,.,4,9,
Cc1cccn2c(=O)c3cc(C#N)c(=NC(=O)c4ccco4)n(Cc4ccco4)c3nc12,5,67*,61*,9,0,3,
Cc1cc(NC(=O)c2cc(-c3ccccn3)nc3c(Cl)cccc23)no1,15,0,58*,1,0,0,
COc1ccc(S(=O)(=O)N(C)C[C@@H]2OCCCC[C@H](C)Oc3ccc(NC(=O)Nc4ccc5c(c4)OCO5)cc3C(=O)N([C@H](C)CO)C[C@@H]2C)cc1,.,-2,.,.,.,.,
CCNC(=O)c1c(NC(=O)c2cc(-c3cc(C)ccc3O)n[nH]2)sc2c1CCCC2,11,.,76*,0,6,1,
CCCSc1nc2c(c(=O)[nH]c(=O)n2C)n1Cc1ccc(C)cc1,-1,.,54*,45,0,1,
CCCC#Cc1cnc2c(c1)C(=O)N([C@@H](C)CO)C[C@H](C)[C@@H](CN(C)C(=O)Cc1ccccc1)O2,.,1,.,.,.,.,
Cc1ccc(/C=c2\sc3nc(-c4cccs4)nn3c2=O)o1,34,.,57*,26,2,3,
Cc1ccc(NC(=O)CCCN2C(=O)/C(=C/C=C/c3ccccc3)SC2=S)cc1,19,.,-7,-2,.,.,
O=C(COc1ccc(Br)cc1)Nc1ccc(N2CCOCC2)cc1N1CCOCC1,.,-1,55*,2,5,5,
CCS(=O)(=O)N[C@H]1CC[C@H](CC(=O)N2CCCCC2)O[C@H]1CO,.,28,.,.,.,.,
Cc1ccc2oc(=O)c3cc(C(=O)NCCCN4CCCCCC4)sc3c2c1,-32,-25,67*,-1,6,-2,
COc1ccc(/C=C/C(=O)NC(=S)Nc2cc3oc4ccccc4c3cc2OC)cc1,5,-1,57*,0,0,-10,
O=C(O)CCc1ccc(S(=O)(=O)Nc2cc(C(F)(F)F)ccc2N2CCCC2)cc1,.,67*,53*,2,76*,-2,Beacon interf DR=>99
C[C@@H]1CN([C@@H](C)CO)C(=O)c2cc(NC(=O)Nc3ccc4c(c3)OCO4)ccc2O[C@@H](C)CCCCO[C@H]1CN(C)C(=O)c1ccccc1,.,-4,.,.,.,.,
CCOc1cccc2cc(-c3nnc(NCc4ccc5c(c4)OCO5)s3)c(=O)oc12,-9,-1,70*,-3,0,-5,
SMILES,HCV NS3 hel inh,Casp6 inh,DNMT1 block,NSD2 HMT inh,DNMT1 inh conf,DNMT1 interf,others
COc1ccc(NC(=O)Nc2cccc3c2O[C@@H](CN(C)S(C)(=O)=O)[C@H](C)CN([C@@H](C)CO)C3=O)cc1,.,1,.,.,.,.,
CN(C)/C=C/C=C1C(=O)CCCC1=O,5,.,55*,5,0,1,
C=C(C)C1(O)OC(=O)C=C1OC (stereo not drawn),11,2,53*,.,5,4,
CO[C@H](CN(C)C(=O)Nc1ccc(F)cc1)[C@@H](C)CN(Cc1ccccc1Cl)[C@H](C)CO,.,-1,.,.,.,.,
CN(/N=C/c1c[nH]c2ccccc12)c1cnn(-c2ccc(F)c(Cl)c2)c(=O)c1Cl,9,.,111*,-1,3,8,
CC1C=CC(C)C(C(=O)c2ccccc2)C1C(=O)c1ccccc1 (stereo not drawn),.,2,6,-2,.,.,
COc1ccccc1NC(=O)CSc1sc2c(O)cc(=O)[nH]c2c1C#N,15,31,10,.,.,.,
O=C(COc1ccc(Cl)cc1)Nc1cccc(S(=O)(=O)NC2=NCCCCC2)c1,.,4,3,0,.,.,
C=CCn1c(SCC(=O)NC(=O)NCc2ccco2)nc2sc(CC)cc2c1=O,5,.,62*,.,6,2,
CCc1cccc(NC(=O)CCS(=O)(=O)c2ccc(Br)cc2)c1,-10,72*,88*,9,9,4,
CCSc1nc(-c2ccco2)ccc1C#N,22,.,14,0,.,.,
O=C(/C=C/c1ccco1)N1CCC(Cc2ccccc2)CC1,6,0,87*,.,7,-2,
CN=c1scc(-c2ccc([N+](=O)[O-])cc2)n1/N=C/c1ccco1,11,-3,-8,-1,.,.,
Cc1ccccc1S(=O)(=O)N1CC(=O)N2[C@H](C1)[C@H](c1ccc(C#CCC(C)C)cc1)[C@@H]2CO,.,1,.,.,.,.,
C=C(C)[C@@H]1CC[C@]2(C(=O)O)CC[C@]3(C)[C@H](CC[C@@H]4[C@@]5(C)CC[C@H](O)C(C)(C)[C@@H]5CC[C@]43C)[C@@H]12,.,.,53*,.,2,-14,
Cc1noc(C)c1NC(=O)N(C)C[C@@H]1Oc2ccc(NS(=O)(=O)c3cn(C)cn3)cc2C(=O)N([C@H](C)CO)C[C@@H]1C,.,0,.,.,.,.,
O=C(NCC1CCCO1)c1onc(CSc2ccccc2)c1C(=O)O (stereo not drawn),-1,-3,0,.,.,.,
O=c1ccc2cccc([N+](=O)[O-])c2[nH]1,.,2,4,1,.,.,
O=C(/C=C/c1ccco1)OCC(=O)N1CCCCC1,.,50*,50*,4,-1,0,
C[C@H](CO)N1C[C@H](C)[C@@H](CN(C)Cc2ccc(Oc3ccccc3)cc2)Oc2c(NC(=O)Nc3ccccc3)cccc2C1=O,.,0,.,.,.,.,
O=C(N/N=C/c1ccsc1)c1cc2ccccc2o1,-4,-2,-1,-2,.,.,
O=C(COC(=O)CCN1C(=O)/C(=C\C=C\c2ccccc2)SC1=S)Nc1ccc(Br)cc1,4,5,67*,0,3,5,
